Screening data as filed in PubChem.
b-catenin transl = modulators of beta-catenin nuclear translocation | HeLa beta-catenin nuclear translocation, immunofluorescence imaging | nuclear translocation activity, % at 5 µM | 190,000 compounds, 0.3% hits;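 active = nuclear translocation activity above 50% at 5 µM, with a well cell count of 50 or more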;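 note: per-cell ratio of nuclear to cytoplasmic median beta-catenin stain intensity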
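Test system: HeLa cells, endogenous beta-catenin; Compound: single 5 µM dose plus 0.02–20 µM confirmation series; Times: compound exposure 24 h at 37°C; Signal: fluorescence imaging of beta-catenin antibody stain plus DAPI; Read-out: % activation, nuclear-to-cytoplasmic median beta-catenin signal ratio per cell.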
Yeast life ext = yeast lifespan extension; S. cerevisiae growth with nicotinamide, OD615; deaD strain in restrictive glucose medium; inhibition of the nicotinamide effect, % at 10 µM; 130,000 compounds, 0.68% hits;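 active = inhibition above a set limit, placed 3 SD over the median of all compounds, cut at about 26% in these data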
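assay system = DeaD-strain S. cerevisiae | measured by = absorbance at 615 nm | probe or stimulus = nicotinamide 1.5 mM | buffer or medium = CSMM-D glucose medium, restrictive | times = 48 h at 30 °C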
Yeast growth inh = chemicals that inhibit yeast BB579 growth in restrictive medium (lifespan-shortening candidates); 140,000 compounds, 0.51% hits; inhibition, % at 10 µM; S. cerevisiae BB579 growth, OD615, 48 h; AID 804;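 active = inhibition above a set limit, 3 SD over the mean compound inhibition, cut at about 44% in these data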
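controls = amphotericin B 10 µg/mL, positive | assay system = DeaD yeast strain BB579 | schedule = 48 h compound exposure at 30 °C after 4 h preincubation | detection = OD615 turbidity measurement | medium = restrictive CSMM-D medium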
Efa HMGR inh = inhibitors of class II HMG-CoA reductase from Enterococcus faecalis; AID 1066; 190,000 compounds, 0.41% hits; inhibition, % at 10 µM; purified E. faecalis HMGR, NADPH absorbance 340 nm kinetic;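 active = inhibition above a set limit, the median over all tested compounds plus 3 SD, cut at about 9.5% in these data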;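 note: enzyme runs in reverse so mevalonate oxidation gives rising NADPH absorbance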
MT stabilize HCS = microtubule stabilizers in HeLa cells. HeLa tubulin immunostaining HCS, 24 h; share of cells brighter than vehicle mean+2SD. % tubulin-high responders, % at 10 µM. 200,000 compounds, 0.83% hits. AID 2205;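 active = plate Z-score above 3 for both tubulin-high and condensed-nucleus cell shares, with cell loss under 80%, at 10 µM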;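 note: anti alpha tubulin signal scored within the nucleus-defined area of each cell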
RAM inhibit = inhibitors of the yeast RAM network; S. cerevisiae dse1pr::URA3 reporter, 5-FOA growth OD615, 2 d; analog-sensitive cbk1-as2 kinase mutant strain; inhibition, % at 50 µM; 190,000 compounds, 1.8% hits; AID 868;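 active = inhibition above a set limit, 3 SD over mean compound inhibition, cut at about 8.4% in these data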;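 note: inhibition rescues growth on 5-FOA so higher OD means more RAM inhibition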
RAM efflux-def = RAM network inhibitors in efflux-deficient yeast | 1,200 tested, under 10 active | shares compounds with RAM inhibit | S. cerevisiae efflux-deficient reporter strain, 5-FOA growth OD615, 2 days | AID 1305 | max inhibition, %; call rule not given here
Numbers stand for hits; 0 = inactive; - = not tested or not shown. An excerpt weighted towards active compounds, which were near 3.5% of everything screened.

SMILES	b-catenin transl	Yeast life ext	Yeast growth inh	Efa HMGR inh	MT stabilize HCS	RAM inhibit	RAM efflux-def
COc1ccc(-n2c(SCC(N)=O)nnc2-c2ccc(NS(=O)(=O)c3ccc(C)cc3)cc2)cc1	-	0	0	0	0	0	-
O=C(CSc1n[nH]c(=O)[nH]c1=O)c1ccccc1	0	0	0	0	0	0	-
CC1CCC(NC(=O)CN(C)S(=O)(=O)c2cnc[nH]2)CC1 (stereo not drawn)	0	-	-	0	0	0	-
Cc1cc(C(=O)NNc2ccc(C(C)C)cc2)n(C(C)(C)C)n1	0	-	-	-	-	-	-
COc1ccc(O[C@H]2C=C[C@@H](c3ccccc3)O[C@@H]2COC(=O)CC/C(C)=N/O[C@@H](C)CN2CCCCc3nc(C)c(C)cc32)cc1	-	0	0	0	0	0	-
CS(=O)(=O)Nc1ccc(C(=O)Nc2ccccc2Sc2ccccc2)cc1	0	0	0	0	0	12	0
O=C(c1ccc(Cl)cc1[N+](=O)[O-])N(Cc1ccccc1)Cc1ccccc1	0	0	0	0	0	13	0
Cc1cc(/C=C(/C#N)c2cccc(Cl)c2)c(C)n1C	0	0	0	0	0	17.3	0
N#Cc1c(N)n(CCOC(=O)c2cccc([N+](=O)[O-])c2)c2nc3ccccc3nc12	0	0	0	0	0	12.3	0
CCCCN1C(=O)/C(=C/C=C2/CC(C)(C)CN2C)SC1=S	-	0	0	0	0	11.9	0
CC(C)C[C@@H](CN(C)N=O)N(C[C@H](Cc1ccccc1)N(CCc1ccccc1)N=O)N=O	0	-	-	0	0	20	0
Cc1ccc2c(CSc3nncn3C)cc(=O)oc2c1C	0	-	-	0	0	0	-
Clc1cccc(Cl)c1CSc1nnc(-c2sccc2-n2cccc2)o1	0	0	0	0	0	16.6	0
COC(=O)C/C=C/[C@@H](C)[C@@H](/C=N/OC[C@H]1O[C@H](c2ccccc2)C=C[C@@H]1Oc1ccc(OC)cc1)NS(=O)(=O)c1ccc(C)cc1	-	0	0	0	0	16	0
CCn1c(=NC(=O)c2cccc(N3C(=O)CCC3=O)c2)sc2c(OC)ccc(OC)c21	0	-	-	0	0	11	0
C=CCN1C(=O)C(Cc2cccc(C)c2)SC1=Nc1ccc(C(=O)O)cc1 (stereo not drawn)	0	0	0	0	0	14.6	0
CCCCSC1=N/C(=C/c2ccsc2)C(=O)N1c1ccccc1	0	0	0	0	0	16.0	0
O=C(Nc1ccc(Oc2ccc3ccccc3c2)cc1)c1ccco1	0	0	0	0	0	15	0
COc1ccc(S(=O)(=O)N(C(=O)c2ccncc2)c2ccc(OC(=O)c3ccncc3)cc2)cc1	0	-	-	0	0	0	-
COc1ccccc1OCC(=O)Nc1ccc(CSc2ccccc2)cc1C	0	0	0	0	0	17.8	0
CCOC(=O)c1ccc2c(c1)n(CC)c(/C=C/N(C)c1ccccc1)[n+]2CC	0	0	0	0	0	0	-
COCCNC(=O)c1c(N)n(-c2ccccc2)c2nc3ccccc3nc12	0	0	0	0	0	15	0
CCN(c1ccccc1)S(=O)(=O)c1ccc(NCC2COc3ccccc3O2)nc1 (stereo not drawn)	0	0	0	0	0	13	0
O=C(c1cc([N+](=O)[O-])ccc1N1CCOCC1)N1CCOCC1	0	0	0	0	0	0	-
CCCCNS(=O)(=O)c1ccc(NC(=O)C(Sc2ccccc2)c2ccccc2)cc1 (stereo not drawn)	0	0	0	0	0	13.5	0
Cc1nn(C)cc1CN1CCCC(C(=O)c2ccc(-c3ccccc3)cc2)C1 (stereo not drawn)	0	-	-	0	0	0	-
Cc1nnc(SCC(=O)NCc2ccccc2Cl)[nH]c1=O	0	-	-	0	0	0	-
O=C(NCCc1ccccc1)c1c(O)c2cccc3c2n(c1=O)CC3	0	0	0	0	0	21.8	0
